Assay results taken from ChEMBL document CHEMBL4689842, “EUbOPEN Chemogenomics Library wave 1” (2021).

Test system: HEK-293T
Assay: Multiplex assay against HEK293T;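 on Population Tubulin-Different-Phenotype (%): share of the cells with healthy nuclei that show this phenotype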
Type: toxicity, cell-based
Details: human
In short: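 Phenotypes for tubulin, mitochondrial mass and membrane permeability are expressed as per cents of healthy-nucleus cells. Cells were stained live at seeding with Hoechst33342, BioTracker Green Microtubule Cytoskeleton Dye, MitoTracker Red and Annexin V Alexa Fluor 680, then imaged after compound addition on a CQ1 microscope at 37°C and 5% CO2. Machine-learning gating in CellPathfinder separated Hoechst high-intensity objects from normal cells, divided normal cells by nuclear state (healthy, pyknosed, fragmented) and divided pyknosed cells into mitotic or apoptotic.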

[1] = 12 h, 1 µM, compound concentration 1 uM, replicate 1
[2] = 12 h, 1 µM, compound concentration 1 uM, replicate 2
[3] = 12 h, 10 µM, compound concentration 10 uM, replicate 1
[4] = 12 h, 10 µM, compound concentration 10 uM, replicate 2
[5] = 24 h, 1 µM, compound concentration 1 uM, replicate 1
[6] = 24 h, 1 µM, compound concentration 1 uM, replicate 2
[7] = 24 h, 10 µM, compound concentration 10 uM, replicate 1
[8] = 24 h, 10 µM, compound concentration 10 uM, replicate 2
[9] = 48 h, 1 µM, compound concentration 1 uM, replicate 1
[10] = 48 h, 1 µM, compound concentration 1 uM, replicate 2
[11] = 48 h, 10 µM, compound concentration 10 uM, replicate 1
[12] = 48 h, 10 µM, compound concentration 10 uM, replicate 2

`CCOc1cc(C(=O)N2CCC(N3CCN(C)CC3)CC2)ccc1Nc1ncc2c(n1)N(C1CCCC1)c1ccccc1C(=O)N2C` was tested, and the “Population Apoptotic (%)” value [1] was 61%, the “Population Fragmented Nuclei (%)” value [1] was 16% and the “Population Hoechst High Intensity Objects (%)” value [1] was 18%. The “Population Membrane Permeable-Phenotype (%)” value [1] was 5%, the “Population Mitochondria Different-Phenotype (%)” value [1] was 93% and the “Population Mitotic Cells (%)” value [1] was 38%. For the same compound, the “Population Normal (%)” value [1] was 81%, the “Population Pyknosed Nuclei (%)” value [1] was 57% and the “Population Tubulin-Different-Phenotype (%)” value [1] was 81%. The “Total Cell Count” value [1] was 371, the “Population Apoptotic (%)” value [2] was 60% and the “Population Fragmented Nuclei (%)” value [2] was 4%. The “Population Healthy Nuclei (%)” value [2] was 25%, the “Population Hoechst High Intensity Objects (%)” value [2] was 5% and the “Population Membrane Permeable-Phenotype (%)” value [2] was 9%. For the same compound, the “Population Mitochondria Different-Phenotype (%)” value [2] was 88%, the “Population Mitotic Cells (%)” value [2] was 39% and the “Population Normal (%)” value [2] was 94%. The “Population Pyknosed Nuclei (%)” value [2] was 70%, the “Population Tubulin-Different-Phenotype (%)” value [2] was 79% and the “Total Cell Count” value [2] was 178. For the same compound, the “Population Apoptotic (%)” value [3] was 83%, the “Population Fragmented Nuclei (%)” value [3] was 8% and the “Population Healthy Nuclei (%)” value [3] was 12%. The “Population Hoechst High Intensity Objects (%)” value [3] was 15%, the “Population Mitochondria Different-Phenotype (%)” value [3] was 95% and the “Population Mitotic Cells (%)” value [3] was 16%. The “Population Normal (%)” value [3] was 84%, the “Population Pyknosed Nuclei (%)” value [3] was 79% and the “Population Tubulin-Different-Phenotype (%)” value [3] was 60%. The “Total Cell Count” value [3] was 215, the “Population Apoptotic (%)” value [4] was 92% and the “Population Fragmented Nuclei (%)” value [4] was 5%. The “Population Healthy Nuclei (%)” value [4] was 6%, the “Population Hoechst High Intensity Objects (%)” value [4] was 7% and the “Population Membrane Permeable-Phenotype (%)” value [4] was 0%. The “Population Mitochondria Different-Phenotype (%)” value [4] was 100%, the “Population Mitotic Cells (%)” value [4] was 7% and the “Population Normal (%)” value [4] was 92%. For the same compound, the “Population Pyknosed Nuclei (%)” value [4] was 88%, the “Population Tubulin-Different-Phenotype (%)” value [4] was 16% and the “Total Cell Count” value [4] was 216. For the same compound, the “Population Apoptotic (%)” value [5] was 63%, the “Population Fragmented Nuclei (%)” value [5] was 19% and the “Population Hoechst High Intensity Objects (%)” value [5] was 19%. The “Population Membrane Permeable-Phenotype (%)” value [5] was 3%, the “Population Mitochondria Different-Phenotype (%)” value [5] was 96% and the “Population Mitotic Cells (%)” value [5] was 36%. For the same compound, the “Population Normal (%)” value [5] was 80%, the “Population Pyknosed Nuclei (%)” value [5] was 54% and the “Population Tubulin-Different-Phenotype (%)” value [5] was 83%. For the same compound, the “Total Cell Count” value [5] was 391, the “Population Apoptotic (%)” value [6] was 66% and the “Population Fragmented Nuclei (%)” value [6] was 4%. The “Population Healthy Nuclei (%)” value [6] was 26%, the “Population Hoechst High Intensity Objects (%)” value [6] was 3% and the “Population Membrane Permeable-Phenotype (%)” value [6] was 5%. For the same compound, the “Population Mitochondria Different-Phenotype (%)” value [6] was 92%, the “Population Mitotic Cells (%)” value [6] was 33% and the “Population Normal (%)” value [6] was 96%. For the same compound, the “Population Pyknosed Nuclei (%)” value [6] was 69%, the “Population Tubulin-Different-Phenotype (%)” value [6] was 75% and the “Total Cell Count” value [6] was 204. The “Population Apoptotic (%)” value [7] was 91%, the “Population Fragmented Nuclei (%)” value [7] was 15% and the “Population Healthy Nuclei (%)” value [7] was 4%. For the same compound, the “Population Hoechst High Intensity Objects (%)” value [7] was 19%, the “Population Membrane Permeable-Phenotype (%)” value [7] was 0% and the “Population Mitochondria Different-Phenotype (%)” value [7] was 100%. For the same compound, the “Population Mitotic Cells (%)” value [7] was 8%, the “Population Normal (%)” value [7] was 80% and the “Population Pyknosed Nuclei (%)” value [7] was 80%. The “Population Tubulin-Different-Phenotype (%)” value [7] was 37%, the “Total Cell Count” value [7] was 206 and the “Population Apoptotic (%)” value [8] was 93%. The “Population Fragmented Nuclei (%)” value [8] was 6%, the “Population Healthy Nuclei (%)” value [8] was 18% and the “Population Hoechst High Intensity Objects (%)” value [8] was 11%. The “Population Mitochondria Different-Phenotype (%)” value [8] was 97%, the “Population Mitotic Cells (%)” value [8] was 6% and the “Population Normal (%)” value [8] was 88%. The “Population Pyknosed Nuclei (%)” value [8] was 74%, the “Population Tubulin-Different-Phenotype (%)” value [8] was 21% and the “Total Cell Count” value [8] was 222. For the same compound, the “Population Apoptotic (%)” value [9] was 64%, the “Population Fragmented Nuclei (%)” value [9] was 22% and the “Population Healthy Nuclei (%)” value [9] was 31%. The “Population Hoechst High Intensity Objects (%)” value [9] was 20%, the “Population Mitochondria Different-Phenotype (%)” value [9] was 91% and the “Population Mitotic Cells (%)” value [9] was 35%. The “Population Normal (%)” value [9] was 79%, the “Population Pyknosed Nuclei (%)” value [9] was 46% and the “Population Tubulin-Different-Phenotype (%)” value [9] was 65%. The “Total Cell Count” value [9] was 400, the “Population Apoptotic (%)” value [10] was 58% and the “Population Fragmented Nuclei (%)” value [10] was 8%. The “Population Healthy Nuclei (%)” value [10] was 48%, the “Population Hoechst High Intensity Objects (%)” value [10] was 5% and the “Population Membrane Permeable-Phenotype (%)” value [10] was 0%. The “Population Mitochondria Different-Phenotype (%)” value [10] was 72%, the “Population Mitotic Cells (%)” value [10] was 41% and the “Population Normal (%)” value [10] was 94%. The “Population Pyknosed Nuclei (%)” value [10] was 43%, the “Population Tubulin-Different-Phenotype (%)” value [10] was 63% and the “Total Cell Count” value [10] was 239. For the same compound, the “Population Apoptotic (%)” value [11] was 90%, the “Population Fragmented Nuclei (%)” value [11] was 23% and the “Population Healthy Nuclei (%)” value [11] was 2%. The “Population Hoechst High Intensity Objects (%)” value [11] was 20%, the “Population Membrane Permeable-Phenotype (%)” value [11] was 0% and the “Population Mitotic Cells (%)” value [11] was 9%. The “Population Normal (%)” value [11] was 79%, the “Population Pyknosed Nuclei (%)” value [11] was 74% and the “Population Tubulin-Different-Phenotype (%)” value [11] was 75%. The “Total Cell Count” value [11] was 233, the “Population Apoptotic (%)” value [12] was 98% and the “Population Fragmented Nuclei (%)” value [12] was 13%. The “Population Healthy Nuclei (%)” value [12] was 11%, the “Population Hoechst High Intensity Objects (%)” value [12] was 10% and the “Population Membrane Permeable-Phenotype (%)” value [12] was 5%. The “Population Mitochondria Different-Phenotype (%)” value [12] was 100%, the “Population Mitotic Cells (%)” value [12] was 1% and the “Population Normal (%)” value [12] was 90%. For the same compound, the “Population Pyknosed Nuclei (%)” value [12] was 75%, the “Population Tubulin-Different-Phenotype (%)” value [12] was 50% and the “Total Cell Count” value [12] was 200.
